Results: ChEMBL document CHEMBL3232960, “Synthesis of novel 1,2,3-triazole/isoxazole functionalized 2H-Chromene derivatives and their cytotoxic activity” (Bioorg Med Chem Lett, 2014)

Tests used:
Type in all cases: functional, cell-based
[1] = tested on: A549; assay: Cytotoxicity against human A549 cells assessed as growth inhibition after 24 hrs by MTT assay; settings: A549, 24 h
How it was run: (§1)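 Exponentially growing cells (A549 lung CCL-185, DU145 prostate HTB-81, HeLa cervical CCL-2, MCF7 breast HTB-22) exposed to a range of compound concentrations for 24 h; viability read by MTT. 5-Fluorouracil served as positive control. IC50 taken as concentration giving 50% drop in cell number versus untreated control cultures.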

[2] = tested on: HeLa; assay: Cytotoxicity against human HeLa cells assessed as growth inhibition after 24 hrs by MTT assay; how it was run: as §1
[3] = tested on: MCF7; assay: Cytotoxicity against human MCF7 cells assessed as growth inhibition after 24 hrs by MTT assay; settings: MCF7, 24 h; how it was run: as §1
[4] = tested on: DU-145; assay: Cytotoxicity against human DU145 cells assessed as growth inhibition after 24 hrs by MTT assay; settings: DU-145, 24 h; how it was run: as §1

| Structure (SMILES) | IC50 [1] [µM] | IC50 [2] [µM] | IC50 [3] [µM] | IC50 [4] [µM] |
| --- | --- | --- | --- | --- |
| O=C(O)C1=Cc2ccccc2OC1(OCc1cc(-c2ccc3ccccc3c2)no1)C(F)(F)F (stereo unspecified) | > 150 | > 150 | > 150 | 140 |
| CCOC(=O)C1=Cc2ccccc2OC1(OCc1cn(-c2ccc(C)cc2)nn1)C(F)(F)F (stereo unspecified) | 19.7 | 25.1 | 26.7 | 30.2 |
| CCOC(=O)C1=Cc2ccccc2OC1(OCc1cn(-c2ccc([N+](=O)[O-])cc2)nn1)C(F)(F)F (stereo unspecified) | > 150 | > 150 | > 150 | > 150 |
| CCOC(=O)C1=Cc2ccccc2OC1(OCc1cn(-c2ccccc2)nn1)C(F)(F)F (stereo unspecified) | > 150 | > 150 | > 150 | > 150 |
| CCOC(=O)C1=Cc2ccccc2OC1(OCc1cn(-c2ccc(F)c(Cl)c2)nn1)C(F)(F)F (stereo unspecified) | 26.3 | 22.7 | 25.3 | 21.5 |
| CCOC(=O)C1=Cc2ccccc2OC1(OCc1cn(-c2cccc(C(F)(F)F)c2)nn1)C(F)(F)F (stereo unspecified) | > 150 | > 150 | > 150 | > 150 |
| CCOC(=O)C1=Cc2ccccc2OC1(OCc1cn(-c2ccc(F)cc2)nn1)C(F)(F)F (stereo unspecified) | 7.3 | 8.4 | 9.1 | 8.9 |
| CCOC(=O)C1=Cc2ccccc2OC1(OCc1cn(-c2ccc(F)c([N+](=O)[O-])c2)nn1)C(F)(F)F (stereo unspecified) | 11.9 | 15.6 | 16.2 | 13.2 |
| CCOC(=O)C1=Cc2ccccc2OC1(OCc1cn(-c2cccc(OC)c2)nn1)C(F)(F)F (stereo unspecified) | > 150 | > 150 | > 150 | > 150 |
| CCCCCCCCn1cc(COC2(C(F)(F)F)Oc3ccccc3C=C2C(=O)OCC)nn1 (stereo unspecified) | > 150 | > 150 | > 150 | > 150 |
| CCOC(=O)C1=Cc2ccccc2OC1(OCc1cn(CC(=O)Nc2ccc(C)cc2)nn1)C(F)(F)F (stereo unspecified) | 54.3 | 67.4 | > 150 | > 150 |
| CCOC(=O)C1=Cc2ccccc2OC1(OCc1cn(CC(=O)Nc2ccc(OC)cc2)nn1)C(F)(F)F (stereo unspecified) | 29.4 | 31.9 | 28.1 | 32.7 |
| CCOC(=O)C1=Cc2ccccc2OC1(OCc1cn(CC(=O)Nc2cccc(Cl)c2)nn1)C(F)(F)F (stereo unspecified) | 12.8 | 12.3 | 11.6 | 10.1 |
| CCOC(=O)C1=Cc2ccccc2OC1(OCc1cn(CC(=O)Nc2cccc(F)c2)nn1)C(F)(F)F (stereo unspecified) | > 150 | > 150 | > 150 | > 150 |
| CCOC(=O)C1=Cc2ccccc2OC1(OCc1cn(CC(=O)Nc2ccccc2F)nn1)C(F)(F)F (stereo unspecified) | 50.1 | 49.9 | 42.1 | 33.9 |
| CCOC(=O)C1=Cc2ccccc2OC1(OCc1cn(CC(=O)Nc2ccccc2Br)nn1)C(F)(F)F (stereo unspecified) | > 150 | > 150 | > 150 | > 150 |
| CCOC(=O)C1=Cc2ccccc2OC1(OCc1cn(CC(=O)Nc2ccc(I)cc2Cl)nn1)C(F)(F)F (stereo unspecified) | 22.3 | 26.1 | 28.1 | 24.4 |

| Structure (SMILES) | IC50 [1] [µM] | IC50 [2] [µM] | IC50 [3] [µM] | IC50 [4] [µM] |
| --- | --- | --- | --- | --- |
| CCOC(=O)C1=Cc2ccccc2OC1(OCc1cn(CC(=O)NC2CCCCC2)nn1)C(F)(F)F (stereo unspecified) | 9.9 | 11.4 | 12.1 | 10.2 |
| CCOC(=O)C1=Cc2ccccc2OC1(OCc1cc(-c2ccc(F)cc2)no1)C(F)(F)F (stereo unspecified) | 35.5 | 42.3 | 48.2 | 53.5 |
| CCOC(=O)C1=Cc2ccccc2OC1(OCc1cc(-c2cccc(C(F)(F)F)c2)no1)C(F)(F)F (stereo unspecified) | 48.6 | 21.4 | 22.1 | 57.3 |
| CCOC(=O)C1=Cc2ccccc2OC1(OCc1cc(-c2ccc3ccccc3c2)no1)C(F)(F)F (stereo unspecified) | > 150 | > 150 | 65.4 | 71.8 |
| CCOC(=O)C1=Cc2ccccc2OC1(OCc1cc(-c2ccc(C)cc2)no1)C(F)(F)F (stereo unspecified) | > 150 | > 150 | > 150 | > 150 |
| CCOC(=O)C1=Cc2ccccc2OC1(OCc1cc(-c2ccc([N+](=O)[O-])cc2)no1)C(F)(F)F (stereo unspecified) | > 150 | > 150 | > 150 | > 150 |
| CCOC(=O)C1=Cc2ccccc2OC1(OCc1cc(-c2ccc(F)cc2F)no1)C(F)(F)F (stereo unspecified) | > 150 | > 150 | > 150 | > 150 |
| CCOC(=O)C1=Cc2ccccc2OC1(OCc1cc(-c2ccc(OC)cc2)no1)C(F)(F)F (stereo unspecified) | > 150 | > 150 | > 150 | > 150 |
| CCOC(=O)C1=Cc2ccccc2OC1(OCc1cc(-c2ccc(Br)cc2)no1)C(F)(F)F (stereo unspecified) | > 150 | 52.3 | > 150 | 71.7 |
| CCOC(=O)C1=Cc2ccccc2OC1(OCc1cc(-c2ccc(Cl)cc2)no1)C(F)(F)F (stereo unspecified) | 19.1 | 12.3 | 18.2 | 18.2 |
| Cc1ccc(-c2cc(COC3(C(F)(F)F)Oc4ccccc4C=C3C(=O)O)on2)cc1 (stereo unspecified) | 51.2 | 33.4 | 30.1 | 41.4 |
| O=C(O)C1=Cc2ccccc2OC1(OCc1cc(-c2ccc(F)cc2F)no1)C(F)(F)F (stereo unspecified) | > 150 | > 150 | > 150 | > 150 |
| O=C(O)C1=Cc2ccccc2OC1(OCc1cc(-c2ccc(F)cc2)no1)C(F)(F)F (stereo unspecified) | > 150 | > 150 | 64.2 | 168 |
| O=C(O)C1=Cc2ccccc2OC1(OCc1cc(-c2cccc(C(F)(F)F)c2)no1)C(F)(F)F (stereo unspecified) | > 150 | > 150 | > 150 | 155 |
| COc1ccc(-c2cc(COC3(C(F)(F)F)Oc4ccccc4C=C3C(=O)O)on2)cc1 (stereo unspecified) | 36.2 | > 150 | 35.2 | 42 |
| O=C(O)C1=Cc2ccccc2OC1(OCc1cc(-c2ccc([N+](=O)[O-])cc2)no1)C(F)(F)F (stereo unspecified) | > 150 | > 150 | > 150 | 100 |
| O=c1[nH]cc(F)c(=O)[nH]1 [FLUOROURACIL] | 1.9 | 1.8 | 1.8 | 1.9 |
